Active and inactive are the calls of the source. No cut-off for these calls is given here.

One experiment deals with Klebsiella pneumoniae. The experiment can be described thus: Antibacterial activity against Klebsiella pneumoniae ATCC 10032 assessed as inhibition zone at 1 mg after 24 hrs by agar diffusion method. It counts as functional. The note with it: ATCC 10032, 24 h, read-out: IZ. The method in brief:
(§1)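 Agar diffusion (cup method). Each compound, 1 mg dissolved in 1 mL DMF; 100 µL of this solution was placed in cups cut in seeded agar. Plates were incubated at 37 °C for 24 h and the inhibition zone was measured.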
Background: Agar diffusion results depend on both activity and mobility in agar.

For the next experiment, the system named is HCT-116. Kind of experiment: Cytotoxicity against human HCT116 cells at 10 ug/mL by MTT assay. It counts as functional, cell-based.
In experiment [1] the test system is Jejunum. The experiment can be described thus: Parasympatholytic activity in isolated rabbit jejunum assessed as decrease in nicotine-induced intestinal contraction. The format is functional, tissue-based. The note with it: Oryctolagus cuniculus. The method in brief:
(§2)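 Isolated rabbit jejunum. Compounds in distilled H2O (1.0 mg/mL stock), used at 1/1000 and 1/100 dilutions. Normal contractions recorded first. Then 0.1 mL nicotine (1/1000 dilution) or 10 gamma acetylcholine (0.1 mL of 1/10 000 dilution) added after the compound. Change in intestinal contraction recorded.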

The test system of experiment [2] is Jejunum. The experiment can be described thus: Parasympatholytic activity in isolated rabbit jejunum assessed as decrease in 10gamma-acetylcholine induced intestinal contraction. The format is functional, tissue-based. The note with it: Oryctolagus cuniculus. The method in brief: as §2
In experiment [3] the test system is Heart. Kind of experiment: Parasympatholytic activity in isolated perfused rabbit heart assessed as decrease in nicotine-induced effect. The note with it: Oryctolagus cuniculus. It counts as functional, tissue-based. The method in brief:
(§3)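 Rabbit heart perfused by modified Langendorff method. Normal contractions recorded and receptors (nicotinic, muscarinic, histaminergic, adrenergic) checked. Compound added at 1/100 dilution of 1.0 mg/mL aqueous stock. Then 0.1 mL nicotine (1/1000 dilution of 1 mL/100 mL H2O) or 10 gamma acetylcholine (0.1 mL of 1/10 000 dilution of 1 g/100 mL H2O) given; change in contraction recorded.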

Experiment [4] has as its system Heart. The experiment can be described thus: Parasympatholytic activity in isolated perfused rabbit heart assessed as decrease in 10gamma-acetylcholine induced effect. It counts as functional, tissue-based. The note with it: Oryctolagus cuniculus. The method in brief: as §3
A further experiment deals with Staphylococcus aureus. Kind of experiment: Antibacterial activity against Staphylococcus aureus ATCC 6538P assessed as inhibition zone at 1 mg after 24 hrs by agar diffusion method. The format is functional. The note with it: read-out: IZ. The method in brief:
as §1

For another experiment, the system named is Pseudomonas aeruginosa. The experiment can be described thus: Antibacterial activity against Pseudomonas aeruginosa ATCC 9027 assessed as inhibition zone at 1 mg after 24 hrs by agar diffusion method. It counts as functional. The note with it: ATCC 9027, 24 h, read-out: IZ. The method in brief:
as §1

The next experiment has as its system Candida albicans. Kind of experiment: Antifungal activity against Candida albicans ATCC 2091 assessed as inhibition zone at 1 mg after 24 hrs by agar diffusion method. The format is functional. The note with it: ATCC 2091, 24 h, read-out: IZ. The method in brief: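 Agar diffusion (cup) assay; Candida albicans ATCC 2091. Compound 1 mg dissolved in 1 mL DMF, 100 µL placed per cup; incubated 37 °C for 24 h; inhibition zone measured in mm.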

Turning to `COc1c(Br)cc(O)c(O)c1C=O`, the zone of inhibition at 1000 µg/disc in the experiment on Klebsiella pneumoniae came out at 3 mm. The Activity entry in the experiment on HCT-116 was “Not toxic”.

With `C[N+]1=C2C=C(N)C(=O)c3[nH]cc(c32)CC1`, in the experiment with HCT-116, the Activity entry was “Not toxic”.

Turning to `N#CC(=O)NCCCOc1c(Br)cc(CCN)cc1Br`, the Activity result with HCT-116 is “Not toxic”.

As for `NCCCOc1c(Br)cc(C(O)CN)cc1Br` (stereo not drawn), the Activity entry in the experiment on HCT-116 was “Not toxic”.

Regarding `NCCCOc1c(Br)cc(CCN)cc1Br`, the result with Jejunum [1], in the experiment with Jejunum [2], in the experiment on Heart [3] and with Heart [4] was Active. Besides, in the experiment on HCT-116, the Activity entry is “Not toxic”.

In the case of `CCOC(=O)c1c(O)c(O)cc(Br)c1OC` [CERATINOPHENOL A], the zone of inhibition at 1000 µg/disc in the experiment with Staphylococcus aureus came to 7 mm; in the experiment with Pseudomonas aeruginosa, 4 mm; with Klebsiella pneumoniae, 3 mm; in the experiment with Candida albicans, 2 mm. The Activity entry in the experiment with HCT-116 is “Not toxic”.

`NCCc1cc(Br)c(OCCCNC(=O)C(N)=O)c(Br)c1` [MOLOKA'IAKITAMIDE]: the result with Jejunum [1], in the experiment on Jejunum [2], in the experiment on Heart [3] and in the experiment on Heart [4] was Active. In the experiment on Candida albicans, the zone of inhibition at 1000 µg/disc came to 3 mm. In addition, the Activity result in the experiment on HCT-116 was “Not toxic”.

As to `COC1=C(Br)C[C@]2(OC=C1Br)ON=C(C(=O)NCCCOc1c(Br)cc(CCN)cc1Br)[C@@H]2O` [PSAMMAPLYSIN A], in the experiment with Klebsiella pneumoniae, the zone of inhibition at 1000 µg/disc worked out at 3 mm. The Activity entry in the experiment on HCT-116 was “Not toxic”.

The values above are taken from ChEMBL document CHEMBL1155811, “Bioactive brominated metabolites from the Red Sea sponge Pseudoceratina arabica” (2008).
